Measurements from ChEMBL document CHEMBL1138838, “Design, chemical synthesis, and biological evaluation of thiosaccharide analogues of morphine- and codeine-6-glucuronide” (J Med Chem, 2004).

test: Inhibition of [3H]DPDPE binding to Opioid receptor delta 1
Procedure, shortened: (§1)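 Membranes from cells expressing the receptor, homogenized and washed in Tris, resuspended in 50 mM Tris pH 7.5. Incubated 60–120 min at 25 °C with [3H]DAMGO (mu), [3H]DPDPE (delta) or [3H]U69593 (kappa), about 15–30 μg protein. Filtration on glass fiber filters, scintillation counting. IC50 from at least six test concentrations; Ki by Cheng–Prusoff.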

Point of comparison: `CC(=O)OC1C(CO)OC(SC2C=C[C@H]3[C@H]4Cc5ccc(O)c6c5[C@@]3(CCN4C)[C@H]2O6)C(OC(C)=O)C1OC(C)=O` (some centres undefined), Ki 56.2 µM. Against it:
- CC(=O)OCC1OC(SC2C=C[C@H]3[C@H]4Cc5ccc(OC(C)=O)c6c5[C@@]3(CCN4C)[C@H]2O6)C(OC(C)=O)C(OC(C)=O)C1OC(C)=O (some centres undefined) — 14-fold higher, 762 µM
- COC(=O)C1OC(SC2C=C[C@H]3[C@H]4Cc5ccc(O)c6c5[C@@]3(CCN4C)[C@H]2O6)C(OC(C)=O)C(OC(C)=O)C1OC(C)=O (some centres undefined) — 3.6-fold lower, 15.6 µM
- CC(=O)OCC1OC(SC2C=C[C@H]3[C@H]4Cc5ccc(O)c6c5[C@@]3(CCN4C)[C@H]2O6)C(OC(C)=O)C(OC(C)=O)C1OC(C)=O (stereo in doubt; 5e) [listing 1 of 2 here] — 2.9-fold lower, 19.5 µM

test: Inhibition of [3H]DAMGO binding to Opioid receptor mu 1; procedure, shortened: as §1

Point of comparison: `CC(=O)OCC1OC(SC2C=C[C@H]3[C@H]4Cc5ccc(OC(C)=O)c6c5[C@@]3(CCN4C)[C@H]2O6)C(OC(C)=O)C(OC(C)=O)C1OC(C)=O` (some centres undefined), Ki 305 µM. Against it:
- CC(=O)OC1C(CO)OC(SC2C=C[C@H]3[C@H]4Cc5ccc(O)c6c5[C@@]3(CCN4C)[C@H]2O6)C(OC(C)=O)C1OC(C)=O (some centres undefined) — 56-fold lower, 5.4 µM
- COC(=O)C1OC(SC2C=C[C@H]3[C@H]4Cc5ccc(O)c6c5[C@@]3(CCN4C)[C@H]2O6)C(OC(C)=O)C(OC(C)=O)C1OC(C)=O (some centres undefined) — 56-fold lower, 5.4 µM

test: Maximum efficacy for [35S]GTP-gamma-S, binding to Opioid receptor kappa 1; format: functional
Procedure, shortened: (§2)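 Membranes from cells expressing the receptor, washed and resuspended in 20 mM Hepes, 10 mM MgCl2, 100 mM NaCl, pH 7.4. 8–15 μg protein incubated 60 min at 25 °C with 50 pM [35S]GTP-γ-S, 10 μM GDP and test compound. Bound label collected on glass fiber filters and counted; EC50 for stimulation of binding.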

Point of comparison: `CC(=O)OCC1OC(SC2C=C[C@H]3[C@H]4Cc5ccc(OC(C)=O)c6c5[C@@]3(CCN4C)[C@H]2O6)C(OC(C)=O)C(OC(C)=O)C1OC(C)=O` (some centres undefined), Emax 36.9. Against it:
- CC(=O)OC1C(CO)OC(SC2C=C[C@H]3[C@H]4Cc5ccc(O)c6c5[C@@]3(CCN4C)[C@H]2O6)C(OC(C)=O)C1OC(C)=O (some centres undefined) — higher, 42.5
- COC(=O)C1OC(SC2C=C[C@H]3[C@H]4Cc5ccc(O)c6c5[C@@]3(CCN4C)[C@H]2O6)C(OC(C)=O)C(OC(C)=O)C1OC(C)=O (some centres undefined) — lower, 23.5
- CC(=O)OCC1OC(SC2C=C[C@H]3[C@H]4Cc5ccc(O)c6c5[C@@]3(CCN4C)[C@H]2O6)C(OC(C)=O)C(OC(C)=O)C1OC(C)=O (stereo in doubt; 5e) [listing 2 of 2 here] — lower, 26.5

test: Maximum efficacy for [35S]GTP-gamma-S, binding to Opioid receptor mu 1; format: functional; procedure, shortened: as §2

Point of comparison: `CN1CC[C@]23c4c5ccc(O)c4O[C@H]2[C@@H](O)C=C[C@H]3[C@H]1C5`, Emax 93. Against it:
- CC(=O)OCC1OC(SC2C=C[C@H]3[C@H]4Cc5ccc(OC(C)=O)c6c5[C@@]3(CCN4C)[C@H]2O6)C(OC(C)=O)C(OC(C)=O)C1OC(C)=O (some centres undefined) — lower, 44.1
- CC(=O)OC1C(CO)OC(SC2C=C[C@H]3[C@H]4Cc5ccc(O)c6c5[C@@]3(CCN4C)[C@H]2O6)C(OC(C)=O)C1OC(C)=O (some centres undefined) — lower, 64.5
- COC(=O)C1OC(SC2C=C[C@H]3[C@H]4Cc5ccc(O)c6c5[C@@]3(CCN4C)[C@H]2O6)C(OC(C)=O)C(OC(C)=O)C1OC(C)=O (some centres undefined) — lower, 88.3
- CC(=O)OCC1OC(SC2C=C[C@H]3[C@H]4Cc5ccc(O)c6c5[C@@]3(CCN4C)[C@H]2O6)C(OC(C)=O)C(OC(C)=O)C1OC(C)=O (stereo in doubt; 5e) [listing 2 of 2 here] — lower, 76

test: Inhibition of [3H]U-69593 binding to Opioid receptor kappa 1; procedure, shortened: as §1

Point of comparison: `CC(=O)OCC1OC(SC2C=C[C@H]3[C@H]4Cc5ccc(OC(C)=O)c6c5[C@@]3(CCN4C)[C@H]2O6)C(OC(C)=O)C(OC(C)=O)C1OC(C)=O` (some centres undefined), Ki 1390 µM. Against it:
- CC(=O)OC1C(CO)OC(SC2C=C[C@H]3[C@H]4Cc5ccc(O)c6c5[C@@]3(CCN4C)[C@H]2O6)C(OC(C)=O)C1OC(C)=O (some centres undefined) — 10-fold lower, 136 µM
- COC(=O)C1OC(SC2C=C[C@H]3[C@H]4Cc5ccc(O)c6c5[C@@]3(CCN4C)[C@H]2O6)C(OC(C)=O)C(OC(C)=O)C1OC(C)=O (some centres undefined) — 130-fold lower, 11 µM
- CC(=O)OCC1OC(SC2C=C[C@H]3[C@H]4Cc5ccc(O)c6c5[C@@]3(CCN4C)[C@H]2O6)C(OC(C)=O)C(OC(C)=O)C1OC(C)=O (stereo in doubt; 5e) [listing 1 of 2 here] — 2.1-fold higher, 2970 µM

test: Maximum efficacy for [35S]GTP-gamma-S, binding to Opioid receptor delta 1; format: functional; procedure, shortened: as §2

Point of comparison: `CC(=O)OC1C(CO)OC(SC2C=C[C@H]3[C@H]4Cc5ccc(O)c6c5[C@@]3(CCN4C)[C@H]2O6)C(OC(C)=O)C1OC(C)=O` (some centres undefined), Emax 51.5. Against it:
- CC(=O)OCC1OC(SC2C=C[C@H]3[C@H]4Cc5ccc(OC(C)=O)c6c5[C@@]3(CCN4C)[C@H]2O6)C(OC(C)=O)C(OC(C)=O)C1OC(C)=O (some centres undefined) — lower, 39.3
- COC(=O)C1OC(SC2C=C[C@H]3[C@H]4Cc5ccc(O)c6c5[C@@]3(CCN4C)[C@H]2O6)C(OC(C)=O)C(OC(C)=O)C1OC(C)=O (some centres undefined) — higher, 104
- CC(=O)OCC1OC(SC2C=C[C@H]3[C@H]4Cc5ccc(O)c6c5[C@@]3(CCN4C)[C@H]2O6)C(OC(C)=O)C(OC(C)=O)C1OC(C)=O (stereo in doubt; 5e) [listing 2 of 2 here] — lower, 45.5
